The values that follow come from ChEMBL document CHEMBL3232712, “Antineoplastic agents. 595. Structural modifications of betulin and the X-ray crystal structure of an unusual betulin amine dimer” (2014).

Common to all, as to type: functional
In test [1] the test system is P388. Description: Cytotoxicity against mouse P388 cells after 48 hrs. The following applies: P388, 48 h, read-out: ED50 (the source's name). In a few lines: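 Murine P388 leukemia cells, counted by Coulter counter, were grown 24 h in Fisher medium with 10% horse serum, then exposed 48 h to serial compound dilutions. Cell numbers were determined with a Coulter particle counter, and ED50 was calculated for growth inhibition.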

In test [2] the test system is SF-268. Briefly: Cytotoxicity against human SF268 cells after 48 hrs by SRB assay. The following applies: SF-268, 48 h. In a few lines: (§1)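 Human tumour lines in RPMI1640 with 5% fetal bovine serum, trypsinized and counted by hemacytometer, seeded in 96-well plates and allowed 24 h before serial compound dilutions were added. After 48 h exposure, cells were fixed with trichloroacetic acid and stained with sulforhodamine B, and optical density was read. GI50 was taken as the concentration halving net protein increase.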
For orientation: The SRB assay estimates cell density from bound dye.

Test [3] deals with NCI-H460. Briefly: Cytotoxicity against human NCI-H460 cells after 48 hrs by SRB assay. The following applies: NCI-H460, 48 h. In a few lines:
as §1

Test [4] can be described thus: Cytotoxicity against human BxPC3 cells after 48 hrs by SRB assay. The following applies: BXPC-3, 48 h. In a few lines:
as §1

The subject of test [5] is MCF7. Briefly: Cytotoxicity against human MCF7 cells after 48 hrs by SRB assay. The following applies: MCF7, 48 h. The method, boiled down:
as §1

The test system of test [6] is DU-145. Briefly: Cytotoxicity against human DU145 cells after 48 hrs by SRB assay. The following applies: DU-145, 48 h. In a few lines: as §1
Test [7] is described as follows: Cytotoxicity against human KM20L2 cells after 48 hrs by SRB assay. To be noted: KM-20L2, 48 h. The method, boiled down: as §1

Converted amounts (≈) assume the structure as drawn.

The GI50 is the concentration giving 50% growth inhibition. For `C=C(C)[C@@H]1CC[C@]2(C(=O)OC)CC[C@]3(C)[C@H](CC[C@@H]4[C@@]5(C)CCC(=O)C(C)(C)[C@@H]5CC[C@]43C)[C@@H]12` [METHYL BETULONATE], the EC50 in test [1] was greater than 10 µg/mL. For the same molecule, the GI50 in test [2] came to 2.7 µg/mL (≈ 5.76 µM); in test [3], 2.3 µg/mL (≈ 4.91 µM); in test [4], 2.4 µg/mL (≈ 5.12 µM); in test [5], 2.7 µg/mL (≈ 5.76 µM); in test [6], 2.3 µg/mL (≈ 4.91 µM); in test [7], 2.2 µg/mL (≈ 4.69 µM).
